The values that follow come from ChEMBL document CHEMBL1139843, “Novel sulfamide analogs of oleoylethanolamide showing in vivo satiety inducing actions and PPARalpha activation” (J Med Chem, 2007).

Experiment [1] deals with T1, Peroxisome proliferator-activated receptor alpha (Homo sapiens, UniProt Q07869).
T1 sequence (Q07869 whole entry): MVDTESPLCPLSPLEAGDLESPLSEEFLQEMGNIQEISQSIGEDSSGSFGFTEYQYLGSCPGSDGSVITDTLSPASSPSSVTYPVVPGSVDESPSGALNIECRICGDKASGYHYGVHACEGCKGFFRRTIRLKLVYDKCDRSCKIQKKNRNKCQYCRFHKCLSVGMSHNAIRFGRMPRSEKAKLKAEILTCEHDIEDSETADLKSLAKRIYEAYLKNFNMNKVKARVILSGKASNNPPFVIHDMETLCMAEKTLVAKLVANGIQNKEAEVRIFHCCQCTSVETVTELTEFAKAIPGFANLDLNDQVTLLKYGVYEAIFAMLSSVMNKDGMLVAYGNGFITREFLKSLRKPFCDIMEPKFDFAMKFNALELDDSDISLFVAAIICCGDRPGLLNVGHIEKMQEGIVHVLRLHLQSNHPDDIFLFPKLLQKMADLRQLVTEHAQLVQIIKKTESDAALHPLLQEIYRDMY
The experiment is described as follows: Activation of human PPARalpha by GST pull down assay. Summed up:
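GST or GST-TIF2 Sepharose beads, pre-blocked with 1 µg/µl BSA, incubated with 20 ng in vitro translated [35S]-labeled PPARalpha with or without compound. Unbound translated protein washed off with immunoprecipitation buffer, then bound receptor detected.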

Experiment [2] deals with Rattus norvegicus. Briefly: Reduction in food intake in Wistar rat at 0.03 to 3 mg/kg, ip.
The target of experiment [3] is T2, Peroxisome proliferator-activated receptor alpha (Homo sapiens) (UniProt Q07869).
T2 sequence (whole entry): T1 sequence (Q07869 whole entry)
The experiment is described as follows: Agonist activity at human PPARalpha expressed in MCF7 cells transfected with co-activator TIF2 by luciferase reporter gene assay at 1 uM. The class given is functional, cell-based. Summed up:
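MCF-7 cells grown overnight in phenol red-free DMEM with 5% charcoal-treated FBS. Transfected with DOTAP liposomes carrying human ACO PPRE-luciferase reporter, wild-type hPPARalpha and full-length TIF2. Ligand or DMSO added 4 h after transfection, with medium topped up with charcoal-treated FBS. Cells lysed 16 h later. Luciferase normalized to protein, relative to DMSO-treated cells without overexpression; mean ± SD, n = 3-6.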
A general note: A reporter such as luciferase makes a cellular process visible.

Experiment [4] relates to Rattus norvegicus. The experiment is described as follows: Reduction in body weight of Wistar rat at 1 mg/kg, ip after 8 days. The class given is functional, organism-based. On the set-up: dose 1 mg/kg. The method in brief: (§1)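 Normal Wistar rats, free-feeding, dosed 1 mg/kg i.p. daily for 8 days at dark-period onset. Compound suspended in Tween 80/saline. Body weight and plasma triglycerides compared with vehicle-treated rats; means ± SEM, n = 3-6, ANOVA.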

For experiment [5], the system named is Rattus norvegicus. The experiment is described as follows: Reduction in body weight gain in obese Zucker rat at 1 mg/kg, ip after 11 days. The class given is functional, organism-based. On the set-up: dose 1 mg/kg. Summed up:
(§2)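 Genetically obese Zucker (fa/fa) rats, free-feeding, given 1 mg/kg i.p. daily for 11 days at dark-period onset, in Tween 80/saline. Cumulative relative weight gain (g/kg body weight, from day 1) and food intake compared with vehicle; means ± SEM, n = 3-6, ANOVA.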

Experiment [6] has as its system Rattus norvegicus. Briefly: Reduction in plasma triglycerides in Wistar rat at 1 mg/kg, ip after 8 days. In kind it is functional, organism-based. On the set-up: dose 1 mg/kg. Summed up:
as §1

For experiment [7], the system named is Rattus norvegicus. Briefly: Reduction in food intake in obese Zucker rat at 1 mg/kg, ip after 11 days. The class given is functional, organism-based. On the set-up: dose 1 mg/kg. Summed up: as §2

The source made the active and inactive calls. The rule behind the calls is not given here.

Regarding `CCCCCCCC/C=C\CCCCCCCCNS(=O)(=O)NCCC`, the response in experiment [1] was half-maximal at 11 µM (EC50).
Turning to `CCCCCCCCCCCCCCCCNS(=O)(=O)NCCC`, in experiment [1], the concentration for a half-maximal effect (EC50) (commonly the concentration that produces a half-maximal response) amounted to 21 µM.
As for `CCCCCCCCCCCCCCCCCCNS(N)(=O)=O`, the EC50 in experiment [1] is > 10000 µM. Moreover, in experiment [2], the outcome was Active. For the same compound, the outcome in experiment [3] was inactive.
In turn, `CCCCCCCC/C=C\CCCCCCCCNS(N)(=O)=O` displayed a concentration giving a half-maximal response (EC50) in experiment [1] of 0.524 µM.
In experiment [1], `CCCCCCCC/C=C\CCCCCCCC(=O)NCCO` [OLEOYLETHANOLAMIDE] came in with an EC50 of 0.11 µM. Besides, the outcome in experiment [3] was Active.
Turning to `CCCCCCCCCCCCCCCCNS(N)(=O)=O`, the EC50 in experiment [1] was > 10000 µM.
For the compound `Cc1cccc(Nc2cc(Cl)nc(SCC(=O)O)n2)c1C`, the result in experiment [3] was Active.
For the compound `CCCCCCCCCCCCCCCCCCNS(=O)(=O)NCCC`, the result in experiment [4], in experiment [5], in experiment [6], in experiment [3] and in experiment [7] was Active. In experiment [1], this compound yielded an EC50 of 0.1 µM.
